The subject of experiment [1] is Pseudomonas aeruginosa. In words: In vivo efficacy (s.c.) against Pseudomonas aeruginosa in mouse protection test. The note with it: Pseudomonas aeruginosa, sc; read-out: PD50. The class given is functional. In a few lines:
(§1)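 Acute lethal systemic infections in female Charles River CD-1 mice. A single dose was given at challenge, orally by gavage or by subcutaneous injection. PD50 (median protective dose, mg/kg) was determined.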

The subject of experiment [2] is Streptococcus pyogenes. In words: In vivo efficacy (s.c.) against Streptococcus pyogenes C-203 in mouse protection test. The class given is functional. Particulars: Streptococcus pyogenes, sc; read-out: PD50. In a few lines:
as §1

The subject of experiment [3] is Escherichia coli. In words: In vivo efficacy in mouse protection test in Escherichia coli Vogel administered by subcutaneous injection. The class given is functional. Particulars: Escherichia coli, sc; read-out: PD50. The gist of the method: as §1
Experiment [4] deals with Streptococcus pneumoniae. In words: Minimum inhibitory concentration (MIC) against gram positive bacteria Streptococcus pneumoniae SV-1. Type of experiment: functional. The note with it: Streptococcus pneumoniae; read-out: MIC. In a few lines:
(§2)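 MICs were determined by standard broth microtitration against 11 Gram-positive and Gram-negative organisms, in µg/mL. Values come from duplicate or triplicate experiments and are accurate to ±50%.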

The species named for experiment [5] is Mus musculus. The experiment can be described thus: Number of mice which show positive phototoxic reaction in 5 mice. Type of experiment: functional.
Experiment [6] deals with Escherichia coli. The experiment can be described thus: In vivo efficacy in mouse protection test in Escherichia coli Vogel dose administered orally by gavage. The note with it: Escherichia coli, po; read-out: PD50. The class given is functional. The gist of the method:
as §1

For experiment [7], the system named is Mus musculus. The experiment can be described thus: Maximum tolerance dose was measured for phototoxic skin reaction by po administration. The class given is functional.
A short description of experiment [8]: Minimum inhibitory concentration (MIC) against gram negative bacteria Prot. rettgeri M-1771. The class given is functional, Providencia rettgeri. The note with it: Providencia rettgeri; read-out: MIC. In a few lines: as §2
Experiment [9] concerns Streptococcus pyogenes. In words: Minimum inhibitory concentration (MIC) against gram positive bacteria Streptococcus pyogenes C-203. Type of experiment: functional. The note with it: Streptococcus pyogenes; read-out: MIC. In a few lines: as §2
A further experiment relates to Enterococcus faecalis. The experiment can be described thus: Minimum inhibitory concentration (MIC) against gram positive bacteria Streptococcus faecalis MGH-2. The note with it: Enterococcus faecalis; read-out: MIC. The class given is functional. In a few lines: as §2
For experiment [10], the system named is Streptococcus pneumoniae. The experiment can be described thus: In vivo efficacy (s.c.) against Streptococcus pneumoniae SV-1 in mouse protection test. The class given is functional. The note with it: Streptococcus pneumoniae, sc; read-out: PD50. The gist of the method: as §1
In experiment [11] the test system is Streptococcus pyogenes. The experiment can be described thus: In vivo efficacy (orally) against Streptococcus pyogenes C-203 in mouse protection test. The note with it: Streptococcus pyogenes, po; read-out: PD50. The class given is functional. The gist of the method: as §1
Experiment [12] is filed under the species Mus musculus. The experiment can be described thus: Days of the first positive reaction in […] mice. The class given is functional. The gist of the method:
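Phototoxic skin reaction test in depilated female CD-1 mice. A single oral dose (gavage) or subcutaneous dose was given, followed 1 h later by 3 h of UVA exposure (320–400 nm). The regimen was repeated for up to 4 consecutive days, with initial doses of 30, 100 and 300 mg/kg. PTD50 was derived by the probit method. The first day of positive reaction and the no-effect dose were taken from the raw data.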

Experiment [13] deals with Staphylococcus aureus. The experiment can be described thus: Minimum inhibitory concentration (MIC) against gram positive bacteria Staphylococcus aureus UC-76. Type of experiment: functional. The note with it: Staphylococcus aureus; read-out: MIC. In a few lines:
as §2

The subject of experiment [14] is Pseudomonas aeruginosa. In words: Minimum inhibitory concentration (MIC) against gram negative bacteria Pseudomonas aeruginosa UI-18. Type of experiment: functional. The note with it: Pseudomonas aeruginosa; read-out: MIC. In a few lines: as §2
For experiment [15], the system named is Escherichia coli. The experiment can be described thus: Minimum inhibitory concentration (MIC) against gram negative bacteria Escherichia coli H-560. The class given is functional. The note with it: Escherichia coli; read-out: MIC. In a few lines: as §2
The test system of the next experiment is Klebsiella pneumoniae. The experiment can be described thus: Minimum inhibitory concentration (MIC) against gram negative bacteria Klebsiella pneumoniae MGH-2. The class given is functional. The note with it: Klebsiella pneumoniae; read-out: MIC. In a few lines: as §2
Experiment [16] relates to Staphylococcus aureus. In words: Minimum inhibitory concentration (MIC) against gram positive bacteria Staphylococcus aureus H-228. Particulars: Staphylococcus aureus; read-out: MIC. Type of experiment: functional. In a few lines:
as §2

Experiment [17] has as its system Streptococcus pneumoniae. In words: In vivo efficacy (orally) against Streptococcus pneumoniae SV-1 in mouse protection test. Type of experiment: functional. Particulars: Streptococcus pneumoniae, po; read-out: PD50. In a few lines:
as §1

For experiment [18], the system named is Pseudomonas aeruginosa. In words: In vivo efficacy (orally) against Pseudomonas aeruginosa in mouse protection test. The class given is functional. Particulars: Pseudomonas aeruginosa, po; read-out: PD50. In a few lines:
as §1

Experiment [19] is filed under the species Mus musculus. In words: Dose which has no effect to induce phototoxic reaction in 50% of mice by probit method. Type of experiment: functional.
The species entered for experiment [20] is Mus musculus. The experiment can be described thus: Dose required to induce phototoxic reaction in 50% of mice by probit method at different dosage forms. Type of experiment: functional.
In experiment [21] the test system is Escherichia coli. The experiment can be described thus: Minimum inhibitory concentration (MIC) against gram negative bacteria Escherichia coli Vogel. The class given is functional. The note with it: Escherichia coli; read-out: MIC. In a few lines: as §2
Another experiment relates to Enterobacter cloacae. The experiment can be described thus: Minimum inhibitory concentration (MIC) against gram negative bacteria Enterobacter cloacae MA-2646. The class given is functional.

Converted amounts (≈) assume the structure as drawn.

By MIC is commonly meant the lowest concentration that inhibits growth of the organism. By MTD is commonly meant the highest dose tested that stayed within the study's limit of toxicity. A low value points to poorer tolerability.

For `CCn1cc(C(=O)O)c(=O)c2cc(F)c(N3CCN(C)CC3)cc21` [PEFLOXACIN], the ED50 stood at 26 mg/kg with Pseudomonas aeruginosa [1]; 94 mg/kg in the experiment on Streptococcus pyogenes [2]; 2 mg/kg in the experiment on Escherichia coli [3]; 3 mg/kg in the experiment with Escherichia coli [6]; 96 mg/kg in the experiment on Streptococcus pneumoniae [10]; 110 mg/kg in the experiment with Streptococcus pyogenes [11]. The ED50 is over 200 mg/kg in the experiment on Streptococcus pneumoniae [17] and 38 mg/kg in the experiment with Pseudomonas aeruginosa [18]. Moreover, the MIC is 0.8 µg/mL (≈ 2.4 µM) with Streptococcus pneumoniae [4]; 0.05 µg/mL (≈ 0.15 µM) in [8]; 0.8 µg/mL (≈ 2.4 µM) in the experiment with Streptococcus pyogenes [9]; 0.8 µg/mL (≈ 2.4 µM) in the experiment with Enterococcus faecalis; 0.1 µg/mL (≈ 0.3 µM) with Staphylococcus aureus [13]; 0.4 µg/mL (≈ 1.2 µM) in the experiment with Pseudomonas aeruginosa [14]. Moreover, the MIC in the experiment with Escherichia coli [15] amounted to 0.1 µg/mL (≈ 0.3 µM); in the experiment with Klebsiella pneumoniae, 0.05 µg/mL (≈ 0.15 µM); in the experiment on Staphylococcus aureus [16], 0.2 µg/mL (≈ 0.6 µM); in the experiment on Escherichia coli [21], 0.025 µg/mL (≈ 0.075 µM). Besides, the “No. of pos rxns” value in the experiment listed under Mus musculus [5] stood at 2. The MTD in the experiment with Mus musculus [7] is 300 mg/kg. The “Day of first positve reaction” value in the experiment listed under Mus musculus [12] is 4. For the same molecule, the No effect dose in the experiment filed under Mus musculus [19] is over 172 mg/kg. The molecule further gave a PTD50 in the experiment filed under Mus musculus [20] of 265 mg/kg.

`CCNCC1CCN(c2c(F)cc3c(=O)c(C(=O)O)cn(C4CC4)c3c2F)C1` (stereo not given) [PD-117558]: the ED50 with Pseudomonas aeruginosa [1] worked out at 40 mg/kg; in the experiment on Streptococcus pyogenes [2] it was 0.5 mg/kg; in the experiment on Escherichia coli [3], 1 mg/kg; in the experiment with Escherichia coli [6], 4.2 mg/kg; in the experiment with Streptococcus pneumoniae [10], 1.9 mg/kg; in the experiment on Streptococcus pyogenes [11] it was 1.8 mg/kg. The figures for the ED50 in the experiment on Streptococcus pneumoniae [17] and in the experiment on Pseudomonas aeruginosa [18] were 3.3 mg/kg and 59 mg/kg, respectively. Moreover, the MIC in the experiment with Enterobacter cloacae amounted to 0.1 µg/mL (≈ 0.255 µM); in the experiment on Streptococcus pneumoniae [4] it was 0.025 µg/mL (≈ 0.0639 µM); in experiment [8], 0.4 µg/mL (≈ 1.02 µM); in the experiment with Enterococcus faecalis, 0.025 µg/mL (≈ 0.0639 µM); in the experiment on Staphylococcus aureus [13], 0.006 µg/mL (≈ 0.0153 µM); with Pseudomonas aeruginosa [14], 0.4 µg/mL (≈ 1.02 µM). Besides, the minimum inhibitory concentration (MIC) in the experiment with Escherichia coli [15] turned out to be 0.013 µg/mL (≈ 0.0332 µM); with Klebsiella pneumoniae, 0.2 µg/mL (≈ 0.511 µM); in the experiment on Staphylococcus aureus [16], 0.05 µg/mL (≈ 0.128 µM); in the experiment on Escherichia coli [21], 0.05 µg/mL (≈ 0.128 µM). In addition, the “No. of pos rxns” value in the experiment filed under Mus musculus [5] was 5. In addition, the MTD in the experiment with Mus musculus [7] stood at 30 mg/kg. Further, in the experiment filed under Mus musculus [12], the “Day of first positve reaction” value worked out at 1. This molecule also had a No effect dose in the experiment filed under Mus musculus [19] of 30 mg/kg. Further, in the experiment listed under Mus musculus [20], the PTD50 was under 30 mg/kg.

Turning to `CC1(CN)CCN(c2cc3c(cc2F)c(=O)c(C(=O)O)cn3C2CC2)C1` (stereo not given), the ED50 was found to be 1.7 mg/kg in the experiment on Escherichia coli [3], 26 mg/kg with Escherichia coli [6], 0.45 mg/kg with Streptococcus pneumoniae [10] and 12 mg/kg with Streptococcus pneumoniae [17]. Further, the MIC was determined as 0.05 µg/mL (≈ 0.139 µM) in the experiment with Enterobacter cloacae; 0.003 µg/mL (≈ 0.00835 µM) with Streptococcus pneumoniae [4]; 0.4 µg/mL (≈ 1.11 µM) in experiment [8]; 0.003 µg/mL (≈ 0.00835 µM) with Streptococcus pyogenes [9]; 0.05 µg/mL (≈ 0.139 µM) with Enterococcus faecalis; 0.013 µg/mL (≈ 0.0362 µM) in the experiment on Staphylococcus aureus [13]. In addition, the minimum inhibitory concentration (MIC) in the experiment with Pseudomonas aeruginosa [14] is 1.6 µg/mL (≈ 4.45 µM); in the experiment with Escherichia coli [15], 0.025 µg/mL (≈ 0.0696 µM); in the experiment with Klebsiella pneumoniae, 0.2 µg/mL (≈ 0.556 µM); in the experiment with Staphylococcus aureus [16] it was 0.1 µg/mL (≈ 0.278 µM); with Escherichia coli [21] it was 0.025 µg/mL (≈ 0.0696 µM). Also, in the experiment filed under Mus musculus [5], the “No. of pos rxns” value is 0. In the experiment with Mus musculus [7], this molecule yielded an MTD of 100 mg/kg. Also, the “Day of first positve reaction” value in the experiment filed under Mus musculus [12] stood at 0. In the experiment listed under Mus musculus [19], this molecule showed a No effect dose of 100 mg/kg. For the same molecule, in the experiment listed under Mus musculus [20], the PTD50 was over 100 mg/kg.

Take `NC1CCN(c2c(F)cc3c(=O)c(C(=O)O)cn(C4CC4)c3c2C(F)(F)F)C1` (stereo not given): the ED50 is 23 mg/kg in the experiment with Pseudomonas aeruginosa [1]; 26 mg/kg in the experiment on Streptococcus pyogenes [2]; 1.4 mg/kg with Escherichia coli [3]; 2.9 mg/kg in the experiment on Escherichia coli [6]; 26 mg/kg with Streptococcus pneumoniae [10]; 32 mg/kg in the experiment with Streptococcus pyogenes [11]. Moreover, the ED50 came out at 25 mg/kg in the experiment with Streptococcus pneumoniae [17] and 53 mg/kg in the experiment with Pseudomonas aeruginosa [18]. Also, the minimum inhibitory concentration (MIC) against Enterobacter cloacae was 0.05 µg/mL (≈ 0.125 µM); in the experiment with Streptococcus pneumoniae [4], 0.4 µg/mL (≈ 1 µM); in experiment [8] it was 0.4 µg/mL (≈ 1 µM); in the experiment with Streptococcus pyogenes [9] it was 0.4 µg/mL (≈ 1 µM); in the experiment on Enterococcus faecalis, 0.4 µg/mL (≈ 1 µM); in the experiment on Staphylococcus aureus [13], 0.05 µg/mL (≈ 0.125 µM). The minimum inhibitory concentration (MIC) in the experiment on Pseudomonas aeruginosa [14] was 1.6 µg/mL (≈ 4.01 µM); in the experiment on Escherichia coli [15], 0.025 µg/mL (≈ 0.0626 µM); with Klebsiella pneumoniae it was 0.2 µg/mL (≈ 0.501 µM); in the experiment on Staphylococcus aureus [16], 0.1 µg/mL (≈ 0.25 µM); with Escherichia coli [21], 0.05 µg/mL (≈ 0.125 µM). Also, the “No. of pos rxns” value in the experiment filed under Mus musculus [5] is listed as 0. Further, in the experiment with Mus musculus [7], the MTD worked out at 300 mg/kg. Besides, the “Day of first positve reaction” value in the experiment listed under Mus musculus [12] is on record as 0. Also, in the experiment listed under Mus musculus [19], the No effect dose came to 300 mg/kg. The PTD50 in the experiment filed under Mus musculus [20] was over 300 mg/kg.

The record behind these values is ChEMBL document CHEMBL1125291, “New 8-(trifluoromethyl)-substituted quinolones. The benefits of the 8-fluoro group with reduced phototoxic risk” (1992).
